Screening results as filed in PubChem.
mABHD4 FP: ABHD4 (mouse) inhibition, primary FP screen | Q8VD66 | purified mABHD4, FP-Rh probe fluorescence polarization | inhibition, % at 8.92 µM | actives 0.54% (n = 370,000) | AID 720543;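 active means inhibition exceeding the mean over every tested compound plus 3 SD, cut at about 30% in these data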;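 further: 0% = plate median of compound wells and 100% = S159A mutant with DMSO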
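Assay system: mABHD4 protein; medium: HEPES pH 7.0, NaCl, Pluronic buffer; dosing: 8.92 µM, single dose; schedule: 45 min + 60 min at 25 °C; signal: FP readout, ex 525 nm / em 598 nm; read-out: normalized percent inhibition of probe labeling; repeats: single replicate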
PRMT1 inh: inhibitors of human PRMT1; Q99873; recombinant PRMT1, activity-based probe fluorescence polarization; inhibition, % at 2.79 µM; actives 1.3% (n = 370,000); AID 652257;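 active means inhibition above about 21% made by adding two undisclosed values, limit read from the data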
Target sequence (Q99873 whole entry, looked up): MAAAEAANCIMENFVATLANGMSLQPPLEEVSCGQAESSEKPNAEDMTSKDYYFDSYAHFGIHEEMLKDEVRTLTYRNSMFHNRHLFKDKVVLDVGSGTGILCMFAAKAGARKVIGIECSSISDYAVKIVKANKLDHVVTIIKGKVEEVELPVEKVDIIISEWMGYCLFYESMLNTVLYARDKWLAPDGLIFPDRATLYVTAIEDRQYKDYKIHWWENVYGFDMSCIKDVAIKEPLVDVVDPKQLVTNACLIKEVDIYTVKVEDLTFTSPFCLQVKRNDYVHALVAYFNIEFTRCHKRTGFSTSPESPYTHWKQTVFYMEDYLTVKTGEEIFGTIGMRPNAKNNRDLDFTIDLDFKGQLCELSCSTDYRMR
HTRA1 inh: inhibitors of human serine peptidase HTRA1. Q92743. recombinant HTRA1, FP-rhodamine activity-based probe, fluorescence polarization. inhibition, % at 5.96 µM. actives 0.5% (n = 340,000). AID 504803; in the data active means inhibition above about 36%;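 further: 0% = enzyme with DMSO and 100% = wells lacking enzyme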
TCR CD3 inh: human TCR-CD3 binding inhibition | TAMRA-labeled TCR probe fluorescence, biochemical | inhibition, % at 9.4 µM | actives 0.37% (n = 360,000) | AID 651800; in the data active means inhibition above about 19%;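 further: recombinant mutant TCR 2C K166C tagged with TAMRA read by polarization; 0% = receptor in buffer alone and 100% = receptor with positive control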
SIAE primary: human SIAE inhibition, primary screen | SIAE FP-Rh probe binding, fluorescence polarization | actives 0.69% (n = 370,000) | Q9HAT2 | inhibition, % at 9.66 µM | AID 1053197;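 active means inhibition above a cutoff: mean of compounds within the control limits plus 3 SD of those, cut at about 17% in these data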;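 further: 0% = plate median of compound wells and 100% = probe without SIAE protein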
ABHD4 confirm: confirmation of mouse ABHD4 inhibitors; AID 720658; actives 55% (n = 1,800); purified mABHD4, FP-Rh probe fluorescence polarization; inhibition, % at 8.92 µM; shares compounds with mABHD4 FP;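 active means mean inhibition across replicates above the hit cutoff set in the primary screen, cut at about 30% in these data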;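 further: 0% = wild-type ABHD4 with DMSO and 100% = catalytically dead S159A mutant with DMSO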
An asterisk follows results filed as active; nt = not tested or not shown. Only some compounds are listed: those with a hit (about 2.7% of all), similar ones and a draw of the others.

SMILES	mABHD4 FP	PRMT1 inh	HTRA1 inh	TCR CD3 inh	SIAE primary	ABHD4 confirm
C#CCNC(=O)C[C@H]1C[C@@]2(C(=O)OC)C(=C[C@H](C(C)(C)C)O[C@@H]2C)N(Cc2ccc3c(c2)OCO3)C1=O	-4.3	-1.5	nt	3.8	5.5	nt
COc1cc(N)c2ncccc2c1Br	62.0*	17.5	24.3	13.3	7.3	28.2
COC(=O)C1=C(C)N(C)C(=NCc2ccccc2)NC1c1ccc(F)cc1 (stereo not given)	1.9	-2.9	nt	1.8	9.8	nt
O=C(NNc1nc2ccccc2s1)c1ccccc1F	-0.1	5.3	7.4	3.5	-3.2	nt
[O-]C(=C(C(=S)Nc1cccc2ccccc12)[n+]1cccc(CO)c1)c1ccc(Cl)s1	30.4*	19.2	9.4	-0.5	4.7	62.8*
Cc1ccc(C(=O)NNC2=Nc3cccc4cccc2c34)cc1	30.0*	0.5	10.7	-3.9	-2.3	22.7
Nc1[nH]n(-c2ccccc2)c(=O)c1N=Nc1ccc2c(c1)OCCO2	30.4*	-0.8	28.4	5.9	8.6	28.5
CCCCN(C(=O)COC(=O)COc1c(C)cc(C)cc1C)c1c(N)n(CCC)c(=O)[nH]c1=O	0.7	-2.8	0.4	-3.2	5.8	nt
Fc1ccccc1Nc1n[nH]c(=S)s1	2.6	7.6	9.5	3.2	6.4	nt
COc1cccc(Nc2nc(NCCO)c3ccccc3n2)c1	39.1*	6.4	4.8	-8.6	10.1	47.3*
Cc1nc2nc(C)c(C)nc2nc1C	0.8	-2.0	nt	1.8	8.8	nt
CC(=O)Nc1ccc(Nc2ccc3c4c(cc(=O)n3C)-c3ccccc3C(=O)c24)cc1	15.8	6.7	20.9	1.2	4.0	nt
Cc1cc(S(=O)(=O)N2CCN(c3ccccc3F)CC2)ccc1-n1cnnn1	-3.2	6.0	-2.5	-6.3	4.6	nt
CCOC(=O)CNC(=O)CSc1nnc(-c2cccs2)o1	1.3	0.9	nt	nt	4.7	nt
CS(=O)(=O)c1ccc2nc(N)sc2c1	1.7	-0.4	4.9	-2.9	-2.3	nt
CCC(C)c1ccccc1NC(=O)COC(=O)c1ccc(C)c(NC(=O)c2ccco2)c1 (stereo not given)	49.0*	-4.2	-20.0	5.0	-3.9	-9.6
Cc1cccc(NC(=O)C2CCCN2S(=O)(=O)c2ccc(Cl)cc2)n1 (stereo not given)	6.2	1.7	1.5	-1.0	-4.3	nt
O=S(=O)(c1ccc(NC(=S)N/N=C/c2ccc(O)c(O)c2)cc1)N1CCOCC1	31.2*	-0.4	35.2	8.0	-4.2	20.8
COc1ccc(CCNC(=O)c2ccccc2NS(=O)(=O)c2cc(C(=O)O)ccc2OC)cc1	33.3*	4.0	-4.3	-5.3	-13.7	23.8
CCCN1CCN(C(=S)NCc2ccc(Cl)cc2)CC1	4.5	-1.1	1.7	7.2	-0.2	nt
O=C(NNc1nc2ccccc2s1)Nc1ccc(F)cc1	38.0*	-1.7	7.0	-0.4	12.5	0.8
O=C(c1cc([N+](=O)[O-])ccc1Cl)N1CCN(c2ccc([N+](=O)[O-])cc2)CC1	39.9*	-3.3	-5.2	-1.5	-1.1	-3.4
COc1ccc2ccccc2c1/C=N/Nc1cccc(C(=O)O)c1	37.4*	12.4	5.7	13.6	14.9	32.5*
CCOC(=O)C1=C(C)N=c2s/c(=C\c3ccc(O)c([N+](=O)[O-])c3)c(=O)n2C1c1ccccc1OC (stereo not given)	36.8*	4.9	21.2	-6.3	3.9	63.0*
O=C(C[n+]1cccc(C(=O)N/N=C/c2cccc([N+](=O)[O-])c2)c1)c1ccccc1	-1.8	2.8	4.8	5.7	4.1	nt
SMILES	mABHD4 FP	PRMT1 inh	HTRA1 inh	TCR CD3 inh	SIAE primary	ABHD4 confirm
CCOC(=O)C1=C(SCC)c2cc3c(n2C1=O)CCCC3	35.8*	1.4	35.2	-3.2	0.3	75.0*
O=C(O)c1cc(N/N=C/c2c[nH]c3ccccc23)ccc1Cl	32.0*	16.5	0.7	-6.1	8.2	28.2
Cc1csc(=O)n1CC(=O)OCc1nnc(-c2ccc(Cl)cc2)o1	36.2*	1.9	6.7	-2.9	1.4	4.7
CC(C)(C)CC(C)(C)c1ccc(OCCOCC[N+](C)(C)Cc2ccccc2)cc1	36.2*	-0.8	15.8	2.7	2.1	44.0*
CCn1nc([N+](=O)[O-])c(C(C#N)c2nc3ccccc3n2C)c(Cl)c1=O (stereo not given)	18.6	2.4	10.8	1.3	2.9	nt
Cn1c(/C=C/c2ccc(Cl)cc2)nc2ccccc2c1=O	57.0*	-0.1	0.4	4.6	-2.3	-18.3
